The values that follow come from publication PMC10286293 (ACS Omega, 2023).

One data set can be described thus: Hygroscopicity test. The class given is physicochemical. The conditions noted are these: for percentage weight gain on the first day: 298 K, relative humidity 90 ± 5%; for hygroscopicity class (Chinese Pharmacopoeia): by weight gain.
The subject of the next data set is S. pneumoniae. Put plainly: Antibacterial activity. In kind it is cell-based, Streptococcus pneumoniae. The conditions noted are these: Figure 9, trimethoprim vs compound 1 vs 5-fluorouracil. In outline:
(§1)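 Two-fold broth microdilution at ten concentrations (32, 16, 8, 4, 2, 1, 0.5, 0.25, 0.125, 0.0625 μg/mL) of test compound with bacterial suspension in medium. Medium-only and bacteria-plus-medium controls were included. Plates were incubated at 310 K for 24 h, and OD600 gave the MIC.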

A further data set deals with S. aureus. Briefly: Antibacterial activity. The class given is cell-based, Staphylococcus aureus. The conditions noted are these: Figure 9, trimethoprim vs compound 1 vs 5-fluorouracil. In outline: as §1
The subject of the next data set is S. dysenteriae. Put plainly: Antibacterial activity. In kind it is cell-based, Shigella dysenteriae. The note with it: Figure 9, trimethoprim vs compound 1 vs 5-fluorouracil. In outline:
as §1

The subject of another data set is P. aeruginosa. Put plainly: Antibacterial activity. In kind it is cell-based, Pseudomonas aeruginosa. The conditions noted are these: Figure 9, trimethoprim vs compound 1 vs 5-fluorouracil. In outline:
as §1

The test system of data set [1] is human colon cancer cells (SW480). Put plainly: In vitro anticancer activity, MTT assay. The class given is cell-based. The conditions noted are these: SW480 (human rectal cancer cells), MTT, 24, 48, 72 h, dose-dependent. A digest of the protocol: (§2)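 Cells were grown in DMEM with 10% FBS, 1% penicillin and 1% streptomycin at 37 °C, 5% CO2, and used in log phase (85–95% confluent). They were seeded at 3 × 10^5 cells/mL, grown 24 h, then exposed to a range of test compound concentrations for 24, 48 or 72 h, with a positive control. MTT (5 mg/mL stock) was added for 4 h at 37 °C. Formazan was dissolved in DMSO and read at 490 nm after 10 min shaking, with blank-well correction.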
(In general: Tetrazolium assays rely on reduction of a dye to a coloured formazan, in cell work by metabolically active cells.)

The subject of data set [2] is lung cancer cells (H1299). Briefly: In vitro anticancer activity, MTT assay. The class given is cell-based, human. The note with it: MTT, 24, 48, 72 h, dose-dependent. In outline:
as §2

In data set [3] the test system is breast cancer cells (MDA-MB-231). Briefly: In vitro anticancer activity, MTT assay. The class given is cell-based, human. The note with it: MDA-MB-231 breast cancer cells, MTT, 24, 48, 72 h, dose-dependent. A digest of the protocol: as §2
In the next data set the test system is mice. The conditions noted are these: cited from earlier work.
Data set [4] in a line: Intrinsic dissolution rate in pure water. The class given is physicochemical. The note with it: 310 K, 100 rpm.

The structures appear in SMILES notation. A value given as a limit tells only on which side of the number the result lay.

With `O=c1[nH]cc(F)c(=O)[nH]1` [5-fluorouracil], the “percentage weight gain on the first day” value in “Hygroscopicity test” stood at 0.19%. The “hygroscopicity class (Chinese Pharmacopoeia)” value in “Hygroscopicity test” is on record as “slightly hygroscopic (slightly hygroscopic ≥ 0.2%)”. The “antibacterial activity, comparison in words” value in the data set with S. pneumoniae, in the data set on S. aureus, with S. dysenteriae and with P. aeruginosa was “the greatest” each time. Also, the “inhibition effect on cancer cells” value in data set [1], in data set [2] and in data set [3] was “significant inhibition effect” each time. Also, the “oral LD50” value in the data set with mice is 220 mg/kg.
With `COc1cc(Cc2cnc(N)nc2N)cc(OC)c1OC` [trimethoprim], in “Hygroscopicity test”, the “percentage weight gain on the first day” value is 0.20% and the “hygroscopicity class (Chinese Pharmacopoeia)” value is reported as “slightly hygroscopic (slightly hygroscopic ≥ 0.2%)”. For the same compound, the “IDR (intrinsic dissolution rate)” value in [4] came to 0.039 mg cm^–2 min^–1. The “antibacterial activity, comparison in words” value in the data set on S. aureus is listed as “greater than that of compound 1”. Besides, the “oral LD50” value in the data set with mice is recorded as above 5300 mg/kg.
